Active and inactive are the calls of the source. The rule behind the calls is not given here.
What was measured:
[1] = Drug absorption in fed Beagle dog plasma at 6 mg/kg, po measured upto 24 hrs in presence of 3 mg/kg encequidar by LC-MS/MS analysis; assay type: ADME, organism-based, Canis lupus familiaris; details: in vivo
[2] = system: HT-29; assay: Antitumor activity against human HT-29 cells xenografted in athymic nude mouse assessed as induction of remission of tumor growth at 40 mg/kg, po in presence of 20 mg/kg encequidar measured until day 47; assay type: functional, organism-based
[3] = Ratio of drug concentration in BALB/c mouse kidney to plasma at 20 mg/kg, po measured upto 24 hrs in presence of 10 mg/kg encequidar by LC-MS/MS analysis; assay type: ADME, organism-based
[4] = Drug distribution in BALB/c mouse kidney at 20 mg/kg, po measured upto 24 hrs in presence of 10 mg/kg encequidar by LC-MS/MS analysis; assay type: ADME, organism-based; details: in vivo
[5] = Toxicity in athymic nude mouse xenografted with human NCI-H460 cells assessed as reduction in body weight at 18 to 24 mg/kg, iv administered every other day for 4 doses monitored for 48 days; assay type: organism-based; details: in vivo, 1152 h, dose 18-24 mg/kg, time 48 day
Outline: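 Female athymic NCr-nu mice carried subcutaneous NCI-H460 human lung tumor xenografts. Paclitaxel was given IV at 18 or 24 mg/kg every other day for four doses. Animals were followed for 48 days after tumor implantation, with individual body weights and mortality recorded alongside tumor weights.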

[6] = Drug metabolism in dog plasma assessed as metabolic ratio of 6alpha-hydroxypaclitaxel at 6 mg/kg, po in presence of 3 mg/kg encequidar; assay type: ADME, organism-based, Canis lupus familiaris; details: in vivo
[7] = Tmax in Sprague-Dawley rat at 20 mg/kg, po measured upto 24 hrs in presence of 10 mg/kg encequidar by LC-MS/MS analysis; assay type: ADME, organism-based; details: in vivo
[8] = system: MDA-MB-231; assay: Antitumor activity against human MDA-MB-231 cells xenografted in athymic nude mouse assessed as reduction in tumor growth at 30 mg/kg, po administered every other day for 4 doses in presence 12 mg/kg encequidar and monitored for 70 to 82 days; assay type: functional, organism-based; details: time 70-82 day
[9] = target: T1, Cytochrome P450 1A2 (Homo sapiens, UniProt P05177); assay: Drug metabolism assessed as human CYP1A2-mediated metabolism; assay type: ADME; details: recombinant enzyme
T1 sequence (P05177 whole entry): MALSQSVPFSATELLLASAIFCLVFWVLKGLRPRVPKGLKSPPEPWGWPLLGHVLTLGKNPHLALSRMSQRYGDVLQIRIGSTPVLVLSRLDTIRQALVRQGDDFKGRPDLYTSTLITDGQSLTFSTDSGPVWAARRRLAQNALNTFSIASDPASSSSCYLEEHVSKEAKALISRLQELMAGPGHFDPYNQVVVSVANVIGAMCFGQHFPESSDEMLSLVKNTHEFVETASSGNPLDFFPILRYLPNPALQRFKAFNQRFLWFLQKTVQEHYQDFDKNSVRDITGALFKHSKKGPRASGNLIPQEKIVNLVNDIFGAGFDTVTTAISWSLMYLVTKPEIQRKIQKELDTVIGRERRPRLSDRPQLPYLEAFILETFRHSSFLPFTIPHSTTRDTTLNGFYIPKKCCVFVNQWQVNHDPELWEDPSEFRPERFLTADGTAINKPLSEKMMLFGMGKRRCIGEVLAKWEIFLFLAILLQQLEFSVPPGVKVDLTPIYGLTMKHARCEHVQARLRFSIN

[10] = target: Cytochrome P450 3A4 (Homo sapiens, UniProt P08684); assay: Drug metabolism assessed as human CYP3A4-mediated metabolism; assay type: ADME; details: recombinant enzyme
Sequence of Cytochrome P450 3A4 (P08684 whole entry): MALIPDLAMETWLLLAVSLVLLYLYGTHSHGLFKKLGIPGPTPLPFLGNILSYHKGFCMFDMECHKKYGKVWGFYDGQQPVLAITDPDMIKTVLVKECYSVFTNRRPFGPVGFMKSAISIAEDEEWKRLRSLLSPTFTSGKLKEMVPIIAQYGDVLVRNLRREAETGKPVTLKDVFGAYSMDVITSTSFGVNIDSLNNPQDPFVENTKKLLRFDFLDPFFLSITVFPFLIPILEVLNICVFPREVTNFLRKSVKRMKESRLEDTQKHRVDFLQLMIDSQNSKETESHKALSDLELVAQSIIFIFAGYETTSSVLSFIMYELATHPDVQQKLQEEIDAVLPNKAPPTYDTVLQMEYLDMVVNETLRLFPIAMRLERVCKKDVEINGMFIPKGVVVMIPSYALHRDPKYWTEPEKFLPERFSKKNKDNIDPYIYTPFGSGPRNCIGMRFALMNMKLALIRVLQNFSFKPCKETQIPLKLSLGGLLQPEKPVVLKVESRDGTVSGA

[11] = Half life in Sprague-Dawley rat at 3 mg/kg, iv measured upto 48 hrs by LC-MS/MS analysis; assay type: ADME, organism-based; details: in vivo
Outline: (§1)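 Plasma pharmacokinetics in male Sprague-Dawley rats and male Beagle dogs (n = 3 per species), each given a single dose by IV at 3 mg/kg and by PO at 10 mg/kg. Cmax, Tmax, T1/2 and AUClast were derived for each route. F (%) was calculated from the PO and IV AUClast.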

[12] = target: T2, Organic anion transporter 3 (Homo sapiens, UniProt Q8TCC7); assay: Inhibition of human OAT3 assessed as reduction in intracellular probe substrate accumulation upto 100 uM by microplate scintillation counter analysis relative to control; assay type: cell-based
T2 sequence (Q8TCC7 whole entry): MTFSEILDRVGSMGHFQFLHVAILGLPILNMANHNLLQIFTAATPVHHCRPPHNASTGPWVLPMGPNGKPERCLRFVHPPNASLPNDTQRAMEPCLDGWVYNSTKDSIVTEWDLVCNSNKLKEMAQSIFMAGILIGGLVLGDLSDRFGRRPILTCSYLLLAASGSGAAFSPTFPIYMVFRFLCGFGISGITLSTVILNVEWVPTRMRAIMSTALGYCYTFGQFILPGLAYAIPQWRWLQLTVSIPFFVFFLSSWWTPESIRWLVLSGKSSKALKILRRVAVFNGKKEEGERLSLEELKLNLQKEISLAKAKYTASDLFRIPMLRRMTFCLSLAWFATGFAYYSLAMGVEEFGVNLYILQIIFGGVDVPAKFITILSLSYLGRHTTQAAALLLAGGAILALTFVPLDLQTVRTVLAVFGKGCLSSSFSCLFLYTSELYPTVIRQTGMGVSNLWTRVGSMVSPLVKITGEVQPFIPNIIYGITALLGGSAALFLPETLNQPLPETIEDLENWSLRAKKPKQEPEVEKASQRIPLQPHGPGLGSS
Outline: (§2)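 Cellular uptake-inhibition assays used Chinese hamster ovary, HEK293 or MDCKII cells stably expressing the respective human SLC transporter, run alongside the corresponding control cells. Inhibitor was tested at concentrations up to 100 μM.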

[13] = Oral bioavailability in Beagle dog at 10 mg/kg measured upto 48 hrs by LC-MS/MS analysis; assay type: ADME, organism-based, Canis lupus familiaris; details: in vivo; outline: as §1
[14] = Drug distribution in Beagle dog bile; assay type: ADME, tissue-based, Canis lupus familiaris; details: in vivo
[15] = target: T3, Solute carrier family 22 member 6 (Homo sapiens, UniProt Q4U2R8); assay: Inhibition of human OAT1 assessed as reduction in intracellular probe substrate accumulation upto 100 uM by microplate scintillation counter analysis relative to control; assay type: cell-based; outline: as §2
T3 sequence (Q4U2R8 whole entry): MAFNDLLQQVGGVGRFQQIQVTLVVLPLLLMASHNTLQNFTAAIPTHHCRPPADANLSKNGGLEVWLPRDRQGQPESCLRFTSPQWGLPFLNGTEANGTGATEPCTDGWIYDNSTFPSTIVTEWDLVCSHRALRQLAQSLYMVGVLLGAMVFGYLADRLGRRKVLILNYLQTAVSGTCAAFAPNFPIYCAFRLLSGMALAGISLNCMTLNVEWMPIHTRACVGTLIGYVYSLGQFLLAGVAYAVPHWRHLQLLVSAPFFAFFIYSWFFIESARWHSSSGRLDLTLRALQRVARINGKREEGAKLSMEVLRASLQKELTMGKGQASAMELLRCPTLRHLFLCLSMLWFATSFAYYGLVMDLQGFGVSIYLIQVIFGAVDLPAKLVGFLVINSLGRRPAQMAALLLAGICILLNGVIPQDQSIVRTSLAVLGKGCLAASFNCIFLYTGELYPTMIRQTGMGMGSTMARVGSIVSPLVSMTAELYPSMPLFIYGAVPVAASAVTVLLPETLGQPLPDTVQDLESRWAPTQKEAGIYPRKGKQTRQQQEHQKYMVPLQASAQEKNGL

[16] = Drug distribution in Beagle dog brain; assay type: ADME, tissue-based, Canis lupus familiaris; details: in vivo

CC(=O)O[C@H]1C(=O)[C@@]2(C)[C@H]([C@H](OC(=O)c3ccccc3)[C@]3(O)C[C@H](OC(=O)[C@H](O)[C@@H](NC(=O)c4ccccc4)c4ccccc4)C(C)=C1C3(C)C)[C@]1(OC(C)=O)CO[C@@H]1C[C@@H]2O [PACLITAXEL]
Drug absorption [1]: Not Active | Activity [2]: Active | Kp at 24 h [3]: > 1 | Drug uptake [4]: Active | Activity [5]: Toxic | Ratio [6]: 0.76 | Tmax [7]: 1 h | Activity [8]: Active

COc1cc2c(cc1OC)CN(CCc1ccc(-n3nnc(-c4cc(OC)c(OC)cc4NC(=O)c4cc(=O)c5ccccc5o4)n3)cc1)CC2
Drug metabolism [9]: Metabolite_Notdetected | Drug metabolism [10]: Metabolite_Detected | half-life [11]: 14.8 h | inhibition (INH) [12]: < 50% | bioavailability [13]: 11.2% | Drug uptake [14]: Active | inhibition (INH) [15]: < 50% | Drug uptake [16]: Not Active

Reference: ChEMBL document CHEMBL4825663 (J Med Chem, 2021)
